In ChEMBL document CHEMBL3102799, “Glutathione-analogous peptidyl phosphorus esters as mechanism-based inhibitors of γ-glutamyl transpeptidase for probing cysteinyl-glycine binding site” (Bioorg Med Chem, 2014):
The source made the active and inactive calls. The calls are words filed in the database; no cut-off is given here.

Experiments:
Escherichia coli [1] = assay: Inhibition of hydrolytic activity of Escherichia coli GGT using 7-(N-gamma-glutamylamino)-4-methylcoumarin as substrate assessed as release of AMC after 10 mins by fluorescence assay
[2] = biological target: Glutathione hydrolase 1 proenzyme (Homo sapiens) (UniProt P19440); assay: Inhibition of hydrolytic activity of human GGT using 7-(N-gamma-glutamylamino)-4-methylcoumarin as substrate assessed as release of AMC at 1 mM after 10 mins by fluorescence assay
Sequence of Glutathione hydrolase 1 proenzyme (Homo sapiens) (P19440 1-380 limits assumed): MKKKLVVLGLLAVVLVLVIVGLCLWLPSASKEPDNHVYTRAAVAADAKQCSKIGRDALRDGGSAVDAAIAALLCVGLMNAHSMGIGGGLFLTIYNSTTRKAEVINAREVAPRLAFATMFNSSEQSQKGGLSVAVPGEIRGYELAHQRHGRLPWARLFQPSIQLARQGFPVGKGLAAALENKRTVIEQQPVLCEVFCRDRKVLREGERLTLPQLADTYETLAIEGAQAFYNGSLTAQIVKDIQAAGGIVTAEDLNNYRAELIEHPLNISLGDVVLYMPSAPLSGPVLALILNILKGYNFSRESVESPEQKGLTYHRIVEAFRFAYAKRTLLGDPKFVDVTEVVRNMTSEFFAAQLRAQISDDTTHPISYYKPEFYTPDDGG
Sequence of Glutathione hydrolase 1 proenzyme (Homo sapiens) (P19440 381-569 limits assumed): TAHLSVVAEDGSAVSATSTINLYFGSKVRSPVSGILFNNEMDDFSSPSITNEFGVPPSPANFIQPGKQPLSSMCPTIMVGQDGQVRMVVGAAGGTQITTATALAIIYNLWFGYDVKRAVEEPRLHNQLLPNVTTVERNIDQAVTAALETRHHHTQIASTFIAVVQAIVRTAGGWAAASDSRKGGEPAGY
Outline: (§1)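 Human GGT (HC-GTP, BSA-stabilised, used unpurified). Enzyme added to preincubated inhibitor plus 4.0 μM γ-Glu-AMC (final; Km 12.6 μM) in 100 mM sodium succinate pH 5.5, 25°C, no acceptor. AMC fluorescence (ex 350/em 440 nm) read continuously 10 min against AMC calibration; first-order fit of progress curves gives kobs; kon derived as kobs = kon[I]/(1+[S]/Km).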

[3] = biological target: Glutathione hydrolase 1 proenzyme (Homo sapiens) (UniProt P19440); assay: Inhibition of hydrolytic activity of human GGT using 7-(N-gamma-glutamylamino)-4-methylcoumarin as substrate assessed as release of AMC after 10 mins by fluorescence assay; outline: as §1
Escherichia coli [4] = assay: Inhibition of hydrolytic activity of Escherichia coli GGT using 7-(N-gamma-glutamylamino)-4-methylcoumarin as substrate assessed as release of AMC at 1 mM after 10 mins by fluorescence assay
Outline: (§2)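 E. coli enzyme purified from periplasmic fraction of recombinant E. coli K-12 (SH642). Time-dependent inactivation, pseudo-first-order: enzyme added to preincubated inhibitor plus 0.2 μM γ-Glu-AMC (final; equals Km) in 100 mM sodium succinate pH 5.5, 25°C, no acceptor substrate. AMC release (ex 350/em 440 nm) followed continuously 10 min; progress curves fit first-order for kobs; kon from kobs = kon[I]/(1+[S]/Km).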

Escherichia coli [5] = assay: Inhibition of hydrolytic activity of Escherichia coli GGT using 7-(N-gamma-glutamylamino)-4-methylcoumarin as substrate assessed as release of AMC at 1 mM by fluorescence assay; settings: TDE = time-dependent effect; outline: as §2
[6] = biological target: Glutathione hydrolase 1 proenzyme (Homo sapiens) (UniProt P19440); assay: Irreversible inhibition of hydrolytic activity of human GGT using 7-(N-gamma-glutamylamino)-4-methylcoumarin as substrate assessed as release of AMC at 1 mM after 10 mins by fluorescence assay; outline: as §1
Escherichia coli [7] = assay: Binding affinity to Cys-Gly binding site of Escherichia coli GGT by ion-spray mass spectroscopy analysis
[8] = biological target: Glutathione hydrolase 1 proenzyme (Homo sapiens) (UniProt P19440); assay: Ratio of acivicin to compound for hydrolytic activity of human GGT
[9] = biological target: Glutathione hydrolase 1 proenzyme (Homo sapiens) (UniProt P19440); assay: Inhibition of hydrolytic activity of human GGT using 7-(N-gamma-glutamylamino)-4-methylcoumarin as substrate assessed as release of AMC by fluorescence assay; settings: TDE = time-dependent effect; outline: as §1
Escherichia coli [10] = assay: Inhibition of hydrolytic activity of Escherichia coli GGT using 7-(N-gamma-glutamylamino)-4-methylcoumarin as substrate assessed as release of AMC at 1.5 mM after 10 mins by fluorescence assay; outline: as §2

CCCC[C@H](O[P@](=O)(CCC(N)C(=O)O)Oc1ccccc1)C(=O)NCC(=O)O (stereo partly drawn)
K (Escherichia coli [1]): 1.7 M⁻¹ s⁻¹ | inhibition [2]: inactive

N[C@H](C(=O)O)[C@@H]1CC(Cl)=NO1
K [3]: 0.4 M⁻¹ s⁻¹ | K (Escherichia coli [1]): 4200 M⁻¹ s⁻¹

CCC(OP(=O)(CCC(N)C(=O)O)Oc1ccccc1)C(=O)NCC(=O)O (mixture of isomers)
K [3]: 75 M⁻¹ s⁻¹ | K (Escherichia coli [1]): 80 M⁻¹ s⁻¹

CCCC[C@@H](O[P@@](=O)(CCC(N)C(=O)O)Oc1ccccc1)C(=O)NCC(=O)O (mixture of isomers)
inhibition (Escherichia coli [4]): inactive | inhibition [2]: inactive

CCCC[C@@H](O[P@](=O)(CCC(N)C(=O)O)Oc1ccccc1)C(=O)NCC(=O)O (mixture of isomers)
K (Escherichia coli [1]): 1.3 M⁻¹ s⁻¹ | inhibition [2]: inactive

CCCC[C@H](O[P@@](=O)(CCC(N)C(=O)O)Oc1ccccc1)C(=O)NCC(=O)O (mixture of isomers)
K [3]: 63.2 M⁻¹ s⁻¹ | inhibition (Escherichia coli [5]): tde | K (Escherichia coli [1]): 50.7 M⁻¹ s⁻¹

CCCC[C@H](O[P@@](=O)(CCC(N)C(=O)O)Oc1ccccc1)C(=O)OC (mixture of isomers)
inhibition (Escherichia coli [5]): tde | K (Escherichia coli [1]): 8.83 M⁻¹ s⁻¹ | inhibition [2]: inactive

CC[C@H](O[P@@](=O)(CCC(N)C(=O)O)Oc1ccccc1)C(=O)NCC(=O)O (mixture of isomers)
K [3]: 145 M⁻¹ s⁻¹ | inhibition (Escherichia coli [5]): tde | inhibition [6]: Active | Activity (Escherichia coli [7]): Active | K (Escherichia coli [1]): 109 M⁻¹ s⁻¹ | Ratio [8]: > 360

CC[C@H](O[P@](=O)(CCC(N)C(=O)O)OC)C(=O)NCC(=O)O (mixture of isomers)
inhibition (Escherichia coli [4]): inactive | inhibition [2]: inactive

NC(CCP(=O)(OCC(=O)NCC(=O)O)Oc1ccccc1)C(=O)O (mixture of isomers)
K [3]: 44.5 M⁻¹ s⁻¹ | K (Escherichia coli [1]): 80.6 M⁻¹ s⁻¹

NC(CC[P@@](=O)(Oc1ccccc1)O[C@@H](CCl)C(=O)NCC(=O)O)C(=O)O (mixture of isomers)
K [3]: 40.3 M⁻¹ s⁻¹ | inhibition (Escherichia coli [5]): tde | K (Escherichia coli [1]): 188 M⁻¹ s⁻¹

NC(CC[P@@](=O)(Oc1ccccc1)O[C@@H](CI)C(=O)NCC(=O)O)C(=O)O (mixture of isomers)
K [3]: 43.6 M⁻¹ s⁻¹ | inhibition (Escherichia coli [5]): tde | K (Escherichia coli [1]): 98.4 M⁻¹ s⁻¹

NC(CC[P@@](=O)(Oc1ccccc1)O[C@@H](Cc1ccccc1)C(=O)NCC(=O)O)C(=O)O (mixture of isomers)
K [3]: 4.44 M⁻¹ s⁻¹ | inhibition (Escherichia coli [5]): tde | K (Escherichia coli [1]): 389 M⁻¹ s⁻¹

N[C@@H](CCP(=O)(CCC(=O)NCC(=O)O)Oc1ccccc1)C(=O)O (mixture of isomers)
K [3]: 1.35 M⁻¹ s⁻¹ | inhibition [9]: tde | inhibition (Escherichia coli [10]): inactive
